From ChEMBL document CHEMBL2062369, “¹²⁵I-radiolabeled morpholine-containing arginine-glycine-aspartate (RGD) ligand of αvβ₃ integrin as a molecular imaging probe for angiogenesis” (J Med Chem, 2012) come the findings set out here.

For orientation: IC50 means the concentration at which inhibition is half-maximal. Read a high IC50 as weaker potency.

The target of data set [1] is T1, Integrin alpha-V/beta-3 (Homo sapiens, UniProt P05106+P06756). Briefly: Displacement of [125I] echistatin from alphaVbeta3 integrin isolated from human placenta after 3 hrs by liquid scintillation counter.
Target sequence in this assay (P05106 27-788 limits assumed): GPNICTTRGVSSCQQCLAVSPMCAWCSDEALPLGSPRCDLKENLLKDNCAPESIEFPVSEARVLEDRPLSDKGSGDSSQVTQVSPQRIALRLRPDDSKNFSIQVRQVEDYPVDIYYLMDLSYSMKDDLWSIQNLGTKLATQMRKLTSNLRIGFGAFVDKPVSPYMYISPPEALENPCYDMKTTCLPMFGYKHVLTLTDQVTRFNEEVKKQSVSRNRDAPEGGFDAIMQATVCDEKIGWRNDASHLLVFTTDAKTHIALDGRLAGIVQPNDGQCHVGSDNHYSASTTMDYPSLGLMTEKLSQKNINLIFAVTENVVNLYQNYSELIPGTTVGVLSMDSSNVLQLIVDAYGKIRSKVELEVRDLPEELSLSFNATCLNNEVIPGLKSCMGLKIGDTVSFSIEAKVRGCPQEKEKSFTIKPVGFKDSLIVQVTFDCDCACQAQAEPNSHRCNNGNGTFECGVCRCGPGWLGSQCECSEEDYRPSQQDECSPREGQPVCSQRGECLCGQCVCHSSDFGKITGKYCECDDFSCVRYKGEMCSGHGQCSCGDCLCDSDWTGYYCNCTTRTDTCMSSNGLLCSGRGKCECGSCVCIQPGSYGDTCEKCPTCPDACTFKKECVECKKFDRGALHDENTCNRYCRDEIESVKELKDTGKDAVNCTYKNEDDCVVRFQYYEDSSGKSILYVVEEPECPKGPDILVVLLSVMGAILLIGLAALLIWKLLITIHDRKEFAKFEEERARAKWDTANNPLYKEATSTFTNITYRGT
Target sequence in this assay (P06756 31-889 limits assumed): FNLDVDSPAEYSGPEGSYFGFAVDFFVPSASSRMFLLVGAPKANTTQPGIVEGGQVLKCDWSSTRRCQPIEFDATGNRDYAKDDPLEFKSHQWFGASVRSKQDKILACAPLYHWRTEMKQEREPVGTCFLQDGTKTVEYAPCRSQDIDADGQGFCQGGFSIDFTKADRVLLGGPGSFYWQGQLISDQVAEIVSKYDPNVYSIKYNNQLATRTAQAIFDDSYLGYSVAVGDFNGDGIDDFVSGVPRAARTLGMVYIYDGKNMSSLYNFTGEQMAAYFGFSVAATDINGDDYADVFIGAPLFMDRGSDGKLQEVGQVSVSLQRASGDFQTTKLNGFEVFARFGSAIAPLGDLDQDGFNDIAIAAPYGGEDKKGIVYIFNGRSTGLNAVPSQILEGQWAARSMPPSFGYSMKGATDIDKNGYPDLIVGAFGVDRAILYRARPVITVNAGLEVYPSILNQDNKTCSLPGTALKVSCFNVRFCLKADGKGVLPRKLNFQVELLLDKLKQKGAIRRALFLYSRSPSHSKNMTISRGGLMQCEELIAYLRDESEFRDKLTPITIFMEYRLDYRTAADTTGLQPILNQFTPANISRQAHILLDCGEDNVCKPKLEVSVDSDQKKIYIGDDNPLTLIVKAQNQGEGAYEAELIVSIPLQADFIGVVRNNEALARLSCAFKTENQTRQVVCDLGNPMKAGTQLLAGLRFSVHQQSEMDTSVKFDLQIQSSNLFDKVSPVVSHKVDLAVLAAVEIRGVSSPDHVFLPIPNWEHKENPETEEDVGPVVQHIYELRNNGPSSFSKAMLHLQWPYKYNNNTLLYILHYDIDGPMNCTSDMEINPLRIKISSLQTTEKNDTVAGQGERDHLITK
Target sequence in this assay (P06756 891-1048 limits assumed): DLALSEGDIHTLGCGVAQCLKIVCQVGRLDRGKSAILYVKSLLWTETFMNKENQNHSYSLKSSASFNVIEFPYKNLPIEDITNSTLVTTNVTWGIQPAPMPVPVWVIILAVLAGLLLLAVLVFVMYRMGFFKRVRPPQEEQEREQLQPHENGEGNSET
For data set [2], the target named is T1, Integrin alpha-V/beta-3. Kind of data set: Inhibition of integrin alphavbeta3 expressing human A375M cell adhesion to vitronectin at 0.1 to 10 uM after 30 mins by crystal violet staining method in presence of 2 mmol/L of MnCl2. Format: protein-complex assay. In short, it runs like this:
(§1)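 Wells coated overnight at 4 °C with fibronectin (1 μg/mL) or vitronectin (10 μg/mL), blocked with 1% BSA/PBS 1 h at 37 °C. Cells in serum-free medium were preincubated with ligand (final 0.1, 1 or 10 μM) 30 min at 37 °C, then seeded at 4–5 × 10⁴/well for 2 h at 37 °C. HUVEC were IL-1β (400 U/mL)-stimulated; melanoma runs included 2 mmol/L MnCl₂. Adherent cells were stained with crystal violet, read at 540 nm, triplicate, ≥3 repeats.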

The target in data set [3] is T1, Integrin alpha-V/beta-3. Kind of data set: Inhibition of integrin alphaVbeta3 expressing human A375M cell adhesion to fibronectin at 0.1 to 10 uM after 30 mins by crystal violet staining method in presence of 2 mmol/L of MnCl2. Format: protein-complex assay. In short, it runs like this: as §1
Data set [4] deals with HUVEC. Briefly: Inhibition of IL-1beta-induced alphaV, beta3, beta5, alpha5, beta1, and alphavbeta3 expressing HUVEC adhesion to vitronectin at 0.1 to 10 uM after 30 mins by crystal violet staining method. Format: functional, cell-based. Particulars: Homo sapiens. An outline of the steps: as §1
The test system of data set [5] is HUVEC. Briefly: Inhibition of IL-1beta-induced alphav, beta3, beta5, alpha5, beta1 and alphavbeta3 expressing HUVEC adhesion to fibronectin at 0.1 to 10 uM after 30 mins by crystal violet staining method. Format: functional, cell-based. Particulars: Homo sapiens. An outline of the steps:
as §1

The subject of data set [6] is HUVEC. Briefly: Antiangiogenic activity against HUVEC seeded on matrigel layer assessed as inhibition of capillary like tube formation at 0.01 uM to 10 uM after 16 to 18 hrs by microscopic analysis. In kind it is functional, cell-based. Particulars: Homo sapiens.
Data set [7] concerns HDF. Kind of data set: Inhibition of HDF adhesion to vitronectin at 0.1 to 10 uM after 30 mins by crystal violet staining method. In kind it is functional. The conditions noted are these: Homo sapiens. An outline of the steps:
as §1

Data set [8] concerns HDF. Kind of data set: Inhibition of HDF adhesion to fibronectin at 0.1 to 10 uM after 30 mins by crystal violet staining method. In kind it is functional. The conditions noted are these: Homo sapiens. An outline of the steps: as §1
A further data set has as its system Mus musculus. Briefly: Biodistribution in non tumor bearing iv dosed mouse gallbladder after 120 mins by micro SPECT-CT analysis. In kind it is ADME, organism-based, Gall bladder. Particulars: in vivo, 2 h.
The subject of another data set is Kidney. Kind of data set: Biodistribution in non tumor bearing iv dosed mouse kidney after 120 mins by micro SPECT-CT analysis. In kind it is ADME, organism-based. The conditions noted are these: in vivo, 2 h.
The test system of a further data set is Spleen. Kind of data set: Biodistribution in non tumor bearing iv dosed mouse spleen after 1 to 24 hrs by micro SPECT-CT analysis. Format: ADME, organism-based. Particulars: in vivo.
A further data set deals with Thyroid gland. Kind of data set: Biodistribution in non tumor bearing iv dosed mouse thyroid after 24 hrs by micro SPECT-CT analysis. Format: ADME, organism-based. The conditions noted are these: in vivo.
Data set [9] in a line: Drug uptake in human A375M cells xenografted in SCID mouse tumor at 250 uCi, iv after 40 mins by micro SPECT-CT analysis. The conditions noted are these: in vivo. In kind it is ADME, organism-based, Neoplasm. In short, it runs like this:
(§2)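 SCID bg/bg mice bore s.c. shoulder grafts of 1 × 10⁶ A375 M cells plus 0.5 × 10⁶ TGFβ-activated HDF in PBS/Matrigel 1:1. Under anesthesia on a 37 °C bed, mice received 7–10 MBq tracer in 200 μL saline via tail vein. CT was acquired at 30 min, then SPECT from 40 min pi (20–36 keV window). Displacement runs got cold compound (18 mg/kg) 10 min before tracer. Tumor ROI was normalized to contralateral muscle as (TA−BA)/BA.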
(In xenograft studies the graft and the host belong to different species.)

A short description of data set [10]: Drug uptake in human A375M cells xenografted in mouse tumor at 250 uCi, iv after 40 mins by micro SPECT-CT analysis in presence of c[RGD-(3'I-y)-(3R)-carboxymorpholine]. Format: ADME, organism-based, Neoplasm. Particulars: in vivo. In short, it runs like this:
as §2

The source made the active and inactive calls. The rule behind the calls is not given here.

Turning to `N=C(N)NCCC[C@@H]1NC(=O)[C@H]2COCCN2C(=O)[C@@H](Cc2ccc(O)c(I)c2)NC(=O)[C@H](CC(=O)O)NC(=O)CNC1=O`, the IC50 on Integrin alpha-V/beta-3 [1] was determined as 0.048 µM. Moreover, the inhibition entry at Integrin alpha-V/beta-3 [2], on Integrin alpha-V/beta-3 [3], with HUVEC [4], in the data set with HUVEC [5], with HDF [7] and with HDF [8] was “Active” each time. Further, in the data set on HUVEC [6], the inhibition entry was “inactive”.
Take `N=C(N)NCCC[C@@H]1NC(=O)[C@H]2COCCN2C(=O)[C@@H](Cc2ccccc2)NC(=O)[C@H](CC(=O)O)NC(=O)CNC1=O`: the inhibition entry at Integrin alpha-V/beta-3 [2], on Integrin alpha-V/beta-3 [3], with HUVEC [4], in the data set on HUVEC [5], in the data set on HDF [7] and with HDF [8] was “Active” each time. Also, the inhibition result with HUVEC [6] was “inactive”.
Turning to `N=C(N)NCCC[C@@H]1NC(=O)[C@H]2COCCN2C(=O)[C@@H](Cc2ccc(O)c([125I])c2)NC(=O)[C@H](CC(=O)O)NC(=O)CNC1=O`, the Drug uptake entry (with Mus musculus; in the data set on Kidney; in the data set on Spleen; with Thyroid gland; in data set [9]; in [10]) was “Active” in each case.
On to `N=C(N)NCCC[C@@H]1NC(=O)[C@H]2COCCN2C(=O)[C@@H](Cc2ccc(O)cc2)NC(=O)[C@H](CC(=O)O)NC(=O)CNC1=O`, for which the inhibition result at Integrin alpha-V/beta-3 [2], at Integrin alpha-V/beta-3 [3], in the data set with HUVEC [4], with HUVEC [5], in the data set on HDF [7] and in the data set on HDF [8] was “Active” throughout. The inhibition result with HUVEC [6] is “inactive”.
